# Calls of active or inactive are those of the source. The calls are words filed in the database; no cut-off is given here.
# Legend:
# SW48 [1] = assay: Cell cycle arrest in human SW48 cells assessed as accumulation at G2/M phase at 30 uM after 24 hrs by flow cytometry; type: functional
# Outline: (§1)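 Colorectal lines were cultured in D-MEM with 10% FCS and treated at 30 µM for 24 h. Cells (10^6/mL) were resuspended in propidium iodide solution, held at 4 °C overnight and analysed by flow cytometry for DNA content. Values are means of three experiments ± SD.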
# HCT-116 [2] = assay: Cytotoxicity against human HCT116 cells after 72 hrs by MTT assay; type: functional, cell-based; settings: HCT-116, 72 h
# Outline: (§2)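 Cells (5 × 10^3/well) were seeded and incubated 24 h before drug addition, then exposed for 72 h. MTT was added (5 mg/mL stock) and growth was taken as absorbance relative to untreated wells. IC50 is the dose giving 50% growth inhibition. Three experiments were run, each in triplicate. Media: D-MEM with 10% FCS for MCF-7, HCT116, SW48 and SW480; RPMI1640 with 10% FCS for Mes-sa and CEM.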
# HeLa [3] = assay: Antimitotic activity in human HeLa cells expressing GFP-tubulin assessed as aberration of mitotic spindle at 12 uM after 24 hrs by fluorescence microscopy; type: functional; settings: in the assay text read “6 hrs” for “24 hrs”
# Outline: (§3)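 HeLa cells were grown in DMEM with 10% FBS at 37 °C in 5% CO2 and left to adhere for at least 36 h on poly-D-lysine-coated coverslips. Drugs were diluted in medium from 50 mM DMSO stocks. Cells were fixed with 1% paraformaldehyde then cold methanol and stained with anti-β-tubulin plus a FITC secondary, with propidium iodide counterstain. Aberrant spindles were scored as a percentage of total spindles counted.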
# [4] = Inhibition of tubulin polymerization in bovine brain; design: species or system Bos taurus
# Outline: (§4)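 Purified bovine brain tubulin (29 µM) was added to PEM buffer (100 mM PIPES, 1 mM MgCl2, 1 mM EGTA) with increasing inhibitor concentrations, up to 100 µM, in DMSO at equal DMSO levels. Polymerization was followed by absorbance at 340 nm for at least 1 h at 37 °C, and IC50 was taken from concentration–response plots.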
# SW48 [5] = assay: Cell cycle arrest in human SW48 cells assessed as accumulation at S phase at 30 uM after 24 hrs by flow cytometry; type: functional; outline: as §1
# HeLa [6] = assay: Antimitotic activity in human HeLa cells expressing GFP-tubulin assessed as induction of mitotic deffects by flow cytometry; type: functional, cell-based
# SW480 [7] = assay: Cell cycle arrest in human SW480 cells assessed as accumulation at G2/M phase at 30 uM after 24 hrs by flow cytometry; type: functional; outline: as §1
# HeLa [8] = assay: Antimitotic activity in human HeLa cells expressing GFP-tubulin assessed as block of G2/M phase after 24 hrs by flow cytometry; type: functional, cell-based
# Outline: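 HeLa cells were exposed to increasing inhibitor concentrations for 24 h. The percentage of G2/M cells was determined by flow cytometry, with nocodazole as the reference mitotic inhibitor.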
# HCT-116 [9] = assay: Cell cycle arrest in human HCT116 cells assessed as accumulation at G1 phase at 30 uM after 24 hrs by flow cytometry; type: functional; outline: as §1
# SW480 [10] = assay: Cytotoxicity against human SW480 cells after 72 hrs by MTT assay; type: functional, cell-based; settings: SW480, 72 h; outline: as §2
# SW48 [11] = assay: Cytotoxicity against human SW48 cells after 72 hrs by MTT assay; type: functional, cell-based; settings: SW48, 72 h; outline: as §2
# SW48 [12] = assay: Cell cycle arrest in human SW48 cells assessed as accumulation at G1 phase at 30 uM after 24 hrs by flow cytometry; type: functional; outline: as §1
# MCF7 = assay: Cytotoxicity against human MCF7 cells after 72 hrs by MTT assay; type: functional, cell-based; settings: MCF7, 72 h; outline: as §2
# [13] = Cytotoxicity against human MES-SA cells after 72 hrs by MTT assay; type: functional, cell-based; outline: as §2
# HCT-116 [14] = assay: Cell cycle arrest in human HCT116 cells assessed as accumulation at S phase at 30 uM after 24 hrs by flow cytometry; type: functional; outline: as §1
# CCRF-CEM = assay: Cytotoxicity against human CEM cells after 72 hrs by MTT assay; type: functional, cell-based; outline: as §2
# HeLa [15] = assay: Antimitotic activity in human HeLa cells expressing GFP-tubulin assessed as increase in aberration of mitotic spindle after 24 hrs by fluorescence microscopy; type: functional, cell-based; settings: in the assay text read “6 hrs” for “24 hrs”; outline: as §3
# SW480 [16] = assay: Cell cycle arrest in human SW480 cells assessed as accumulation at S phase at 30 uM after 24 hrs by flow cytometry; type: functional; outline: as §1
# SW480 [17] = assay: Cell cycle arrest in human SW480 cells assessed as accumulation at G1 phase at 30 uM after 24 hrs by flow cytometry; type: functional; outline: as §1
# HCT-116 [18] = assay: Cell cycle arrest in human HCT116 cells assessed as accumulation at G2/M phase at 30 uM after 24 hrs by flow cytometry; type: functional; outline: as §1
# HeLa [19] = assay: Antimitotic activity in human HeLa cells expressing GFP-tubulin assessed as collapse of spindle microtubule at 12 uM
# HeLa [20] = assay: Antimitotic activity in human HeLa cells expressing GFP-tubulin assessed as induction of mitotic deffects at 50 uM by flow cytometry; type: functional, cell-based
# Bos taurus = organism: Bos taurus; assay: Inhibition of tubulin polymerization in bovine brain relative to baseline; settings: concentration not given here; outline: as §4
IC50 [4] [µM],SMILES,Activity (SW48 [1]) [%],IC50 (HCT-116 [2]) [µM],Activity (HeLa [3]) [%],Activity (SW48 [5]) [%],Activity (HeLa [6]),Activity (SW480 [7]) [%],Activity (HeLa [8]),Activity (HCT-116 [9]) [%],IC50 (SW480 [10]) [µM],IC50 (SW48 [11]) [µM],Activity (SW48 [12]) [%],IC50 (MCF7) [µM],IC50 [13] [µM],Activity (HCT-116 [14]) [%],IC50 (CCRF-CEM) [µM],Activity (HeLa [15]),Activity (SW480 [16]) [%],Activity (SW480 [17]) [%],Activity (HCT-116 [18]) [%],also measured
3.4,COc1ccc(CNc2nc(NCc3ccc(OC)cc3)n3nccc3n2)cc1,62,6.2,100,21,Active,42,Active,19,8.1,5.2,16,34,45,29,13,Dose-dependent effect,15,43,51,
3.6,COc1ccc(CNc2nc(NCc3ccc(OC)cc3)c3ncn(C(C)C)c3n2)cc1 [MYOSEVERIN],98,3.3,100,1,Active,84.5,Active,1.8,4.8,2.7,1,11.5,8.5,9.5,5.7,Dose-dependent effect,3,12.5,88,Activity (HeLa [19]): Active
,COc1ccc(CNc2nc(NCc3ccc(OC)cc3)n3ncc(Br)c3n2)cc1,42.5,25,,0.5,,28,,44,26.5,7.5,50,35.5,43,0.5,38.5,,9,62,55.5,Activity (HeLa [20]): inactive; inhibition (Bos taurus): 50%
3.6,COc1ccc(CNc2nc(NCc3ccc(OC)cc3)n3ncc(C(C)C)c3n2)cc1,75.4,4.6,100,1.3,Active,91.2,Active,8,5.5,2.6,22.4,51.5,23,2.8,5.4,Dose-dependent effect,5.9,3,89.3,
